Test results published in ChEMBL document CHEMBL2331097, “Synthesis of 5,7-disubstituted-4-methyl-7H-pyrrolo[2,3-d]pyrimidin-2-amines as microtubule inhibitors” (Bioorg Med Chem, 2013).
Calls of active or inactive are those of the source. The rule behind the calls is not given here.

What was measured:
JC = assay: Modulatory activity at P-gp in mouse JC cells assessed as lowest drug concentration required to increase intracellular [3H]taxol accumulation pretreated for 30 mins prior to [3H]taxol addition measured after 60 mins by liquid scintillation counting analysis; type: cell-based
In short: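 JC cells were seeded at about 25% confluency and grown 3–4 days to near confluency. Medium was switched to serum-free, and compounds were preincubated for 30 min at 37 °C. About 0.1 µCi [³H]Taxol (75 Ci/mmol) per well followed, for 60 min at 37 °C. Cells were washed twice with ice-cold PBS and lysed in 1% SDS. Intracellular label was counted by liquid scintillation, and the lowest concentration giving maximal accumulation was recorded.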

[1] = Cytotoxicity against mouse JC cells assessed as inhibition of cell survival after 48 hrs by SRB assay; type: functional, cell-based
In short: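 JC (CRL-2116) cells kept in RPMI-1640 with L-glutamine, 10% FBS and 50 μg/ml gentamicin at 37 °C, 5% CO₂. Cells were seeded at about 20% confluency and left 24 h to attach, then exposed to a range of concentrations for 48 h. Cells were PBS-washed, fixed in 10% trichloroacetic acid and stained with 0.4% SRB in 1% acetic acid. Dye was dissolved in 10 mM Tris and absorbance read at 570 nm.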

[2] = Ratio of compound IC50 to paclitaxel IC50 for mouse JC cells after 48 hrs by SRB assay; type: functional

| Structure (SMILES) | LED (JC) | IC50 [1] | Ratio IC50 [2] |
| --- | --- | --- | --- |
| COc1ccccc1Sc1cn(Cc2ccccc2)c2nc(N)nc(C)c12 | 1.5 µM | 11 µM |  |
| COc1ccc(Sc2cn(Cc3ccccc3)c3nc(N)nc(C)c23)cc1 | inactive | 10 µM |  |
| COc1ccccc1Cn1cc(CCc2cc(OC)c(OC)c(OC)c2)c2c(C)nc(N)nc21 | 2 µM | 1 µM | 6.6 |
| COc1ccc(Cn2cc(Sc3ccccc3OC)c3c(C)nc(N)nc32)cc1 | inactive | 2.5 µM |  |
| Cc1nc(N)nc2c1c(Sc1ccc(Cl)cc1)cn2Cc1ccccc1 | inactive | 7.5 µM |  |
| COc1cc(Cn2cc(CCc3cc(OC)c(OC)c(OC)c3)c3c(C)nc(N)nc32)cc(OC)c1 | 1.5 µM | 3 µM |  |
| COc1ccccc1Cn1cc(Sc2ccccc2OC)c2c(C)nc(N)nc21 | inactive | 9 µM |  |
